Assay results taken from publication PMC7893792 (ACS Omega, 2021).
Blank lines part the entries; values can stand above or below the molecule they belong to.

Tests used:
rOat1 = molecular target: T1, rOat1 (Rattus norvegicus, UniProt O35956); experiment: 6-CF uptake by rOat1-expressing HEK293 cells; format: cell-based
T1 sequence (O35956 1-551): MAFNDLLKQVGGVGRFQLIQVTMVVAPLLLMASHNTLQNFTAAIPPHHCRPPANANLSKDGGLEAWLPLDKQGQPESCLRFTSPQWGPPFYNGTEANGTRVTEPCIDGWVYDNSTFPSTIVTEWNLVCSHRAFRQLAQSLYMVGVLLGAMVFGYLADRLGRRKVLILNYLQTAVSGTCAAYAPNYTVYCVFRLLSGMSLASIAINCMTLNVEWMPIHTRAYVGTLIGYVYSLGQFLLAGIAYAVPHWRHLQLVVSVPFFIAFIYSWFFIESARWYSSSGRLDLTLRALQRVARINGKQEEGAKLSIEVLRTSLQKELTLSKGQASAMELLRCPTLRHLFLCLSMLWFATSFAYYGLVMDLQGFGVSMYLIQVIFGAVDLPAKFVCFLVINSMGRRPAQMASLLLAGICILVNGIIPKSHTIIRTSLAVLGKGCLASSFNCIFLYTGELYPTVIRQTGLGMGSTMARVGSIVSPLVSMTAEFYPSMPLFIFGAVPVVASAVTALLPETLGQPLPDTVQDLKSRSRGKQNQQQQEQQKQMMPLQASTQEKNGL

rOat3 = molecular target: T2, rOat3 (Rattus norvegicus, UniProt Q9R1U7); experiment: 6-CF uptake by rOat3-expressing HEK293 cells; format: cell-based; settings: for inhibition at 100 µM: HEK293, pH 7.4, read-out: Inhibition of rOat3-mediated 6-CF uptake
T2 sequence (Q9R1U7 1-536): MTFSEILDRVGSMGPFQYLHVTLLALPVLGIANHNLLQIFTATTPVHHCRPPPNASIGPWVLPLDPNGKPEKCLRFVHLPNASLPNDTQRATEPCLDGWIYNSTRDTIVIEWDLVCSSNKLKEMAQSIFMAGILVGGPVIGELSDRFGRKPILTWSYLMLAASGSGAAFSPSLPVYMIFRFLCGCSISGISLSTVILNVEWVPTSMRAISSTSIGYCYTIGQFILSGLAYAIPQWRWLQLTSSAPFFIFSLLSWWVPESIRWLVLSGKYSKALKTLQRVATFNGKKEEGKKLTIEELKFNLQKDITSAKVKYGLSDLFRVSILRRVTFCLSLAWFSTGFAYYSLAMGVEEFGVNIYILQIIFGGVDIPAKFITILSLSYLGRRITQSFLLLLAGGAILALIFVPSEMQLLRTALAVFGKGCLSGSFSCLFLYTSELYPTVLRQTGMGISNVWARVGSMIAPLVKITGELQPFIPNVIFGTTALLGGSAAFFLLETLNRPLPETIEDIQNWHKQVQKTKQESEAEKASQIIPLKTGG

[1] = Plasma concentration and urinary excretion of 6-CF in rats; format: in vivo; settings: male, Wistar/ST, rat, iv, 1 mg/kg
Procedure, shortened: (§1)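 Male Wistar/ST rats (7 weeks) were anesthetized with ethyl carbamate/α-chloralose, with femoral artery, vein and bladder catheters. 5% mannitol iv bolus 2.5 mL/kg, then 0.03 mL/min infusion. After 20 min, 6-CF 1 mg/kg iv bolus ± test compound 60 mg/kg, saline vehicle. Plasma sampled 1–60 min, urine 0–60 min; fluorescence read-out. AUC0–60 by trapezoidal rule; CLr = 60-min urinary amount/AUC0–60; mean ± SD, 6–8 rats.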

hOAT1 [2] = molecular target: T3, hOAT1 (Homo sapiens, UniProt Q4U2R8); settings: cited from earlier work
T3 sequence (Q4U2R8 1-563): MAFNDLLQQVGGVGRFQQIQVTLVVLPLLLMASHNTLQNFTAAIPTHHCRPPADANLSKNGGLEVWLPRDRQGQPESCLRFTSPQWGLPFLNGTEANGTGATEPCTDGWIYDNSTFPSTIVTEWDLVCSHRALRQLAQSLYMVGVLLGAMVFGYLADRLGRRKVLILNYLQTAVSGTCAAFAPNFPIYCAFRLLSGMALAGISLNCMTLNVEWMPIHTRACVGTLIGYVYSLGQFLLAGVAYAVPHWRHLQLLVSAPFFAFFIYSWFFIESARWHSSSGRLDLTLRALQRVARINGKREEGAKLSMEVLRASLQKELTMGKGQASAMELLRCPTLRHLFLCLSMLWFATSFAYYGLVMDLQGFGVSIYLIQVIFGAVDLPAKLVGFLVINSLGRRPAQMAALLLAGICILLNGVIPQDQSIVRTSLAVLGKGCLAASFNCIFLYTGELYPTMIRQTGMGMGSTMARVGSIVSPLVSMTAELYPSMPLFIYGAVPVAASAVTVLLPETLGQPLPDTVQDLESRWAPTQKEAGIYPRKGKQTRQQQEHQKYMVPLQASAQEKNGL

hOAT3 [3] = molecular target: T4, hOAT3 (Homo sapiens, UniProt Q8TCC7); settings: cited from earlier work
T4 sequence (Q8TCC7 1-542): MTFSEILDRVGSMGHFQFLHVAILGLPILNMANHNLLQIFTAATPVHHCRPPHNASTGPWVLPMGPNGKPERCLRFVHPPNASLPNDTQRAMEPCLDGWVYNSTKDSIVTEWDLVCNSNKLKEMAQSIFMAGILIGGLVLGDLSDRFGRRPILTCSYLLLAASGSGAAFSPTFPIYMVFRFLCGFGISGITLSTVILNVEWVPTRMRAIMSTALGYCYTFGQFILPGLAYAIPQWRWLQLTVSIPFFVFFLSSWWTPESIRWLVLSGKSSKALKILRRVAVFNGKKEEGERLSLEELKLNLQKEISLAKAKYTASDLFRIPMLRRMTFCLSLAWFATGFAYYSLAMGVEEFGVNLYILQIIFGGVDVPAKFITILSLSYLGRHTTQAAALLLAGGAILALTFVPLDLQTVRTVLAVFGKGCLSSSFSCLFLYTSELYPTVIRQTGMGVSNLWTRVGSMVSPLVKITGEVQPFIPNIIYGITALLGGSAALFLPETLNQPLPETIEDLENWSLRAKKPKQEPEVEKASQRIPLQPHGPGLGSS

renal Oats = experiment: Plasma concentration and urinary excretion of 6-CF in rats; format: in vivo; settings: rat; for Decrease of the renal clearance (CLr) of 6-CF: vs control, probenecid 100 mg/kg, EGCG 60 mg/kg, 2% D-malate
Procedure, shortened: as §1

Renal parameters = format: in vivo; settings: rat; for BUN / Ccr: iv probenecid 100 mg/kg, EGCG 60 mg/kg or 2% D-malate; for Change in blood urea nitrogen (BUN) / Change in creatinine clearance (Ccr): vs control, Dunnett's test
Procedure, shortened: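 Anesthetized, catheterized male Wistar/ST rats on iv 5% mannitol (2.5 mL/kg bolus, 0.03 mL/min infusion; ± 2% D-malate) received 6-CF 1 mg/kg iv alone or with reference inhibitor 100 mg/kg or test compound 60 mg/kg. BUN measured with a colorimetric urea kit; plasma and urine creatinine by kit. Ccr = urinary creatinine excretion rate ÷ plasma creatinine. One-way ANOVA, Dunnett's test vs control.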

hOAT1 [4] = molecular target: T3, hOAT1; experiment: 6-CF uptake by hOAT1-expressing HEK293 cells; format: cell-based
hOAT3 [5] = molecular target: T4, hOAT3; experiment: 6-CF uptake by hOAT3-expressing HEK293 cells; format: cell-based; settings: for inhibition at 100 µM: HEK293, pH 7.4, read-out: Inhibition of hOAT3-mediated 6-CF uptake
Procedure, shortened: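 After 10 min preincubation at 37 °C in Waymouth buffer pH 7.4, cells took up 1 μM 6-CF with test compound for 2 min, then ice-cold PBS wash, 1% SDS lysis, fluorescence. Vector uptake subtracted. Inhibition type: 6-CF 1–100 μM ± 0.1 mM test compound, Eadie–Hofstee plot; mean ± SE, n = 3–4.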

hOAT1 [6] = molecular target: T3, hOAT1; settings: cited from earlier work; remark: listed apart in the source
mouse Oat3 = settings: cited from earlier work
[7] = substrate: O=C(O)c1ccc(C(=O)O)c(-c2c3ccc(=O)cc-3oc3cc(O)ccc23)c1; experiment: 6-CF uptake by rOat1-expressing HEK293 cells; format: cell-based, rat; settings: other: HEK293-rOat1, 2 min, 37 °C, pH 7.4, 1-100 μM 6-CF
[8] = EGCG 60 mg/kg iv with 6-CF 1 mg/kg
[9] = compound 100 μM, 6-CF 1 μM, 2 min, 37 °C, pH 7.4

Vmax of 6-CF uptake (rOat1; HEK293-rOat1, 2 min, 37 °C, pH 7.4): 131 ± 3 pmol/mg/2 min
Vmax of 6-CF uptake (rOat3; HEK293-rOat3, 2 min, 37 °C, pH 7.4): 35.3 ± 1.3 pmol/mg/2 min
CL renal ([1]; plasma and urine): 18.3 ± 6.8 mL/min/kg
AUC(0-t) ([1]; plasma): 573 ng·h/mL
Molecule: O=C(O)c1ccc(C(=O)O)c(-c2c3ccc(=O)cc-3oc3cc(O)ccc23)c1 [6-CF, 6-carboxyfluorescein]
Vmax of 6-CF transport (hOAT1 [2]): 125.1 ± 1.6 pmol/mg/2 min
Km (hOAT1 [2]; read-out: Km of 6-CF transport): 6.94 ± 0.33 µM
Vmax of 6-CF transport (hOAT3 [3]): 70.0 ± 3.2 pmol/mg/2 min
Km (hOAT3 [3]; read-out: Km of 6-CF transport): 38.4 ± 4.2 µM

Type of inhibition (hOAT1 [4]; hOAT1, Eadie-Hofstee plot): mixed-type inhibition
Type of inhibition (hOAT3 [5]; hOAT3, Eadie-Hofstee plot): competitive inhibition
Type of inhibition (rOat1; rOat1, Eadie-Hofstee plot): competitive inhibition
Type of inhibition (rOat3; rOat3, Eadie-Hofstee plot): competitive inhibition
BUN (Renal parameters): 11.9 ± 1.3 mg/dL
Ccr (Renal parameters): 2.58 ± 0.82 mL/min/kg
Change in blood urea nitrogen (BUN) (Renal parameters): no significant change
Change in creatinine clearance (Ccr) (Renal parameters): no significant change
Molecule: O=C(O[C@@H]1Cc2c(O)cc(O)cc2O[C@@H]1c1cc(O)c(O)c(O)c1)c1cc(O)c(O)c(O)c1 [EGCG, (−)-epigallocatechin-3-gallate]
Increase of 6-CF AUC0–60 (renal Oats; [8]): ~2.2 fold
Increase of the plasma concentration of 6-CF at 60 min (renal Oats; [8]): ~8 fold
Decrease of the renal clearance (CLr) of 6-CF (renal Oats): ~2.6 fold

inhibition at 100 µM (hOAT3 [5]): > 80%
inhibition at 100 µM (rOat3): > 80%
BUN (Renal parameters): 12.6 ± 0.7 mg/dL
Ccr (Renal parameters): 2.51 ± 0.78 mL/min/kg
Change in blood urea nitrogen (BUN) (Renal parameters): no significant change
Change in creatinine clearance (Ccr) (Renal parameters): no significant change
Molecule: CCCN(CCC)S(=O)(=O)c1ccc(C(=O)O)cc1 [probenecid]
Decrease of the renal clearance (CLr) of 6-CF (renal Oats): ~6 fold

inhibition at 100 µM (hOAT3 [5]): > 80%
inhibition at 100 µM (rOat3): > 80%
Molecule: CCCCC[C@H](O)/C=C/[C@H]1[C@H](O)CC(=O)[C@@H]1C/C=C\CCCC(=O)O [prostaglandin E2]

The remaining lines, values behind:

Molecule: O=C(O)C[C@@H](O)C(=O)O [D-malate]
Decrease of the renal clearance (CLr) of 6-CF (renal Oats): ~4 fold
BUN (Renal parameters): 11.4 ± 1.1 mg/dL
Ccr (Renal parameters): 2.92 ± 0.66 mL/min/kg
Change in blood urea nitrogen (BUN) (Renal parameters): no significant change
Change in creatinine clearance (Ccr) (Renal parameters): no significant change

Molecule: CC[N+](CC)(CC)CC [TEA, tetraethylammonium]
Inhibition of hOAT1-mediated 6-CF uptake (hOAT1 [4]; [9]): no effects
Inhibition of hOAT3-mediated 6-CF uptake (hOAT3 [5]; [9]): no effects
Inhibition of rOat1-mediated 6-CF uptake (rOat1; [9]): no effects
Inhibition of rOat3-mediated 6-CF uptake (rOat3; [9]): no effects

Molecule: Nc1ncnc2c1ncn2CCOCP(=O)(O)O [adefovir]
Inhibitory effect, OAT1 compared with OAT3 (human) (hOAT1 [4]; 100 μM, hOAT1 vs hOAT3 plot): higher for OAT1 than those for OAT3
Inhibitory effect, OAT1 compared with OAT3 (rat) (rOat1; 100 μM, rOat1 vs rOat3 plot): higher for OAT1 than those for OAT3

Molecule: O.Oc1cc(O)c2c(c1)O[C@H](c1ccc(O)c(O)c1)[C@@H](O)C2 [catechin]
Interaction with hOAT1 (hOAT1 [6]): did not interact

Molecule: O=C(O[C@@H]1Cc2c(O)cc(O)cc2O[C@@H]1c1ccc(O)c(O)c1)c1cc(O)c(O)c(O)c1 [epicatechin gallate]
Inhibition of mouse Oat3 (mouse Oat3): inhibit

Molecule: Oc1cc(O)c2c(c1)O[C@H](c1ccc(O)c(O)c1)[C@H](O)C2 [epicatechin]
Interaction with hOAT1 (hOAT1 [6]): did not interact
Inhibition of mouse Oat3 (mouse Oat3): inhibit

B1: rOat1 (Rattus norvegicus) (protein)
chain: MAFNDLLKQVGGVGRFQLIQVTMVVAPLLLMASHNTLQNFTAAIPPHHCRPPANANLSKDGGLEAWLPLDKQGQPESCLRFTSPQWGPPFYNGTEANGTRVTEPCIDGWVYDNSTFPSTIVTEWNLVCSHRAFRQLAQSLYMVGVLLGAMVFGYLADRLGRRKVLILNYLQTAVSGTCAAYAPNYTVYCVFRLLSGMSLASIAINCMTLNVEWMPIHTRAYVGTLIGYVYSLGQFLLAGIAYAVPHWRHLQLVVSVPFFIAFIYSWFFIESARWYSSSGRLDLTLRALQRVARINGKQEEGAKLSIEVLRTSLQKELTLSKGQASAMELLRCPTLRHLFLCLSMLWFATSFAYYGLVMDLQGFGVSMYLIQVIFGAVDLPAKFVCFLVINSMGRRPAQMASLLLAGICILVNGIIPKSHTIIRTSLAVLGKGCLASSFNCIFLYTGELYPTVIRQTGLGMGSTMARVGSIVSPLVSMTAEFYPSMPLFIFGAVPVVASAVTALLPETLGQPLPDTVQDLKSRSRGKQNQQQQEQQKQMMPLQASTQEKNGL
Km [7]: 6.68 ± 0.62 µM
